Laboratory results reported in ChEMBL document CHEMBL4513216, “Probing the Open Global Health Chemical Diversity Library for Multistage-Active Starting Points for Next-Generation Antimalarials” (ACS Infect Dis, 2020).

Assay: Toxicity liver stage against HepG2, at 10uM
Type: cell-based
Parameters: test concentration 10 uM, cell line HepG2-A16-CD81EGFP
Conditions: human, HepG2-A16-CD81EGFP cells; read-out: INHIBITION
Outline: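 Uninfected HepG2-A16-CD81EGFP cells, 3 × 10^3 per well, 1536-well, plated on prespotted compound at 10 μM final, parasite-free screening media added to match infected plates; puromycin 10 μM positive, DMSO 0.5% negative; run in parallel with 48 h PbLuc assay at 37 °C, 5% CO2; viability by CellTiter-Glo luminescence, normalized to controls.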

| Compound | cytotoxicity at 10 µM [%] |
| --- | --- |
| O=C(c1cccnc1Oc1ccccc1)N1CCCn2ncnc21 | -13.7 |
| CCN(CC)C[C@H]1CN2CC[C@H]1C[C@@H]2CNC(=O)c1ccco1 | -2.49 |
| O=C1CO[C@H]2CN(S(=O)(=O)c3ccccc3)C[C@H]2N1Cc1ccccc1 | -1.69 |
| COCc1cn(C[C@H]2CC3CCN2C[C@@H]3C(=O)Nc2ccccc2)nn1 (stereo not given in full) | -0.522 |
| CC(C)NC(=O)C[C@@H]1CCNC[C@@H]1Cc1cc(-c2ccccn2)on1 | -3.15 |
| CC1=C[C@@H](CNS(C)(=O)=O)[C@H](C(C)C)C[C@H]1CC(=O)NCCN(C)C | 0.559 |
| COc1ccc(NC(=O)Cn2ccc3c(=O)n(C)ccc32)cc1OC | -4.34 |
| CCCNC(=O)c1cn(C(C)(C)C)c2ncccc12 | -0.317 |
| COCCn1cnc2ccc(NC(=O)c3ccc(OC)cc3)cc2c1=O | -6.78 |
| CC(=O)N1CCC2(CC1)CN(C(C)=O)CC21CCNC1=O (stereo not given) | -2.69 |
| Cc1oncc1C(=O)N1CCC2(CC1)CN(S(C)(=O)=O)c1ccccc12 | 1.47 |
| Cc1cnc(NC2CCc3c(ccc(=O)n3C)C2)nc1 (stereo not given) | -149 |
| CC(=O)N1CCC2(CC1)CN(C(=O)c1cccc3[nH]ccc13)C2 | -121 |
| Cc1nnc([C@@H]2CC[C@@H]3[C@@H](CCN3CC3CCOCC3)O2)o1 | 7.64 |
| Cc1noc(C2CCC3(CCN(C(=O)c4ncccn4)CC3)O2)n1 (stereo not given) | 4.09 |
| CCS(=O)(=O)N1CCC2(CC(=O)N(c3cnn(C)c3)C2)C1 (stereo not given) | 6.92 |
| CN1CCN(Cn2nc(-c3cccs3)ccc2=O)CC1 | 2.63 |
| CN1CCN(C(=O)Cn2ccc3c(Cl)cccc32)CC1 | 2.08 |
| CC[C@H](C)[C@H](NC(=O)c1ccccc1-n1cnnn1)C(=O)OC | 5.16 |
| O=C(c1cnn2c1OCCC2)N1CCC2(CC1)OCCO2 | 7.91 |
| Cc1nc(N2CCN(C(=O)c3ccccc3)CC2)c2c(n1)c(C)nn2C | 15.7 |
| Nc1nc(SCc2ccc3c(c2)OCO3)ns1 | -0.681 |

| Compound | cytotoxicity at 10 µM [%] |
| --- | --- |
| CCN(CC)S(=O)(=O)c1cc2c3c(c1)c(C)cc(=O)n3CCC2 | 2.85 |
| Cc1cc(C)nc(N2CCC(c3c(C(N)=O)sc4ccccc34)C2)n1 (stereo not given) | 8.78 |
| O[C@H]1CN(Cc2ccnc(N3CCCC3)n2)CC[C@@]12CCCO2 | 3.62 |
| Cc1c[nH]nc1C1CCN(C(=O)C2CCC2)CC1 | 5.33 |
| Cc1nccc(C2CN(C(=O)c3cncnc3)C2)n1 | -2.46 |
| O=C(c1nsc(Cl)c1Cl)N1CCc2nc3sccc3c(=O)n2CC1 | -20.4 |
| CC(=O)N1CCC(Cc2nccnc2-c2c(C)n[nH]c2C)C1 (stereo not given) | 10.7 |
| Cc1ncc2c(n1)CCN(Cc1ncc(C(C)(C)C)o1)C2 | 14 |
| CC(CNC(=O)c1cccc(-n2cccn2)c1)Cn1ccnc1 (stereo not given) | 0.335 |
| NC1(c2nc(-c3ccccc3)cc(=O)[nH]2)CCCC1 | 1.47 |
| Cc1nc(CN(C)C(=O)Nc2cccc(COC(C)C)c2)no1 | 8.45 |
| O=C(CCn1cccn1)NCCOc1ccc2c(c1)OCO2 | -5.01 |
| CN(Cc1cnn(C)c1)C(=O)C(c1ccccc1)N1CCSCC1 (stereo not given) | 5.21 |
| NC(=O)[C@@H]1Cc2ccccc2N1C(=O)C1CC(c2ccccc2)=NO1 (stereo not given in full) | 5.79 |
| COc1cccc(CCC(=O)Nc2cnc3c(c2)c(C)nn3C)c1OC | 1.67 |
| Cc1ccc(OCCN(C)S(=O)(=O)c2cnn(C)c2)cc1 | 0.821 |
| N#Cc1ccc(F)c(CN(CC(=O)N2CCCC2)CC2CCCO2)c1 (stereo not given) | -7.06 |
| N#Cc1ccc(CN2CCCN(C(=O)CCn3cncn3)CC2)cc1 | -12.7 |
| CN(Cc1cccc(Cl)c1)Cc1nnsc1Cl | 6.78 |
| CCN1CCC(CNC(=O)Nc2cccnc2OC)CC1 | -0.523 |
| Cc1cc(C(=O)N2CCN(S(C)(=O)=O)[C@@H](C)C2)c(F)cc1F | -1.78 |
| COCCc1noc(CN2CCCC2c2noc(C3CC3)n2)n1 (stereo not given) | 1.33 |

| Compound | cytotoxicity at 10 µM [%] |
| --- | --- |
| CN(Cc1ccco1)C(=O)C1=NN(C)C(=O)CC1 | -144 |
| Cc1cc(CCCC(=O)NC2CCN(C)C2=O)c(C)s1 (stereo not given) | -0.67 |
| CC(C)SCc1cccc(NC2CCN(C)C2=O)c1 (stereo not given) | 1.26 |
| Cc1ccc(S(=O)(=O)N(CC(N)=O)CC(C)C)cc1C | -14.5 |
| CS(=O)(=O)N1CCC(CSc2ccccc2)C1 (stereo not given) | 1.58 |
| COc1cc(OC)cc(C(=O)NCCCNc2ncccn2)c1 | -11.1 |
| CCn1nc(C(=O)N2CCCC2c2noc(C3CC3)n2)ccc1=O (stereo not given) | 5.65 |
| CCN(CC)c1ccc(C(=O)NCC2(C(N)=O)CCOCC2)cn1 | 2.99 |
| CCC(NC(=O)CCCNC(=O)OC)c1cc(F)ccc1F (stereo not given) | -2.34 |
| CS(=O)(=O)CC1(CNc2c(C#N)cnc3ccc(Cl)cc23)CC1 | 8.62 |
| CC(=O)N1CCSCC1c1ccc(C)o1 (stereo not given) | -0.872 |
| CCn1c(CN2CCOC(Cn3cncn3)C2)nc2cc(F)ccc21 (stereo not given) | -4.84 |
| CCC(C)C(=O)Nc1ccc(CCN2CCOCC2)cc1 (stereo not given) | -0.578 |
| Cc1ccc(-c2nc(CNc3ccc(C(N)=O)c(C)c3)cs2)o1 | 23.9 |
| CCCC(NC(=O)c1cc(C)n(C2CC2)c1C)c1nnn[nH]1 (stereo not given) | -10.1 |
| CN(Cc1nnc(C2CC2)n1C)C(=O)c1ccnc(OC2CCC2)c1 | -1.01 |
| O=C(Nc1ccnc(OC2CCOC2)c1)C1CCC1 (stereo not given) | 5.76 |
| CN(CCC#N)C(=O)CCOc1cccc(F)c1 | -2.46 |
| CCc1nccn1C1CCCN(C(=O)c2cn3c(C)cccc3n2)C1 (stereo not given) | -14.5 |
| COc1cccc(CN2CCOC(Cn3nc(C)cc3C)C2)c1 (stereo not given) | 7.83 |
| Cc1cccc(CN2CCc3onc(CN(C)C)c3C2)n1 | -4.62 |
| CN1CC2(CCN(C(=O)COc3ccc(Cl)cc3Cl)CC2)OC1=O | -3.25 |

| Compound | cytotoxicity at 10 µM [%] |
| --- | --- |
| O=C(O)CCc1cc2n(n1)CCCN(C(=O)c1ccc(F)cc1F)C2 | -0.168 |
| CCc1nc(C)c([C@H]2CN(C)C[C@@H]2C(=O)NCc2ccccc2OC)[nH]1 | 0.15 |
| CCn1ccnc1CN1CCCC(N(C)CCc2ccccc2)C1 (stereo not given) | 2.88 |
| OCc1cn(CC2CCN(C3CCSC3)CC2)nn1 (stereo not given) | 0.55 |
| Cc1ccc(C(=O)N2CCC(n3cc(CN)nn3)CC2)cc1F | -3.54 |
| O=C(c1cc(COc2ccc3c(c2)OCO3)[nH]n1)N1CCSCC1 | -7.05 |
| O=C1O[C@@H]2CN(Cc3cccnc3)C[C@@H]2N1CCCN1CCOCC1 | -2.27 |
| CCN1CC2(CCC1=O)CCN(C(=O)c1cn3cccnc3n1)CC2 | -9.7 |
| CN1CCN([C@@H]2CCN(Cc3ccc4cc(F)ccc4n3)C[C@H]2O)CC1 | -4.1 |
| CCn1nc(C)c(CCNC(=O)C2CCCN(C(=O)COC)C2)c1C (stereo not given) | -0.367 |
| CC(=O)N[C@@H]1CN(Cc2cccs2)C[C@H]1c1ccc(C)o1 | 6.54 |
| COc1ccc(CCN)cc1-c1ccc(O)cc1 | -3.05 |
| CCCC(C)C(=O)N1CCC(c2cc(N3CCOCC3)nc(C)n2)CC1 (stereo not given) | -3.35 |
| COCCN1CCN(c2ncnc3nc(C)cc(C)c23)CC1 | 2.42 |
| CCS(=O)(=O)c1ncc(CN(C)Cc2ccccc2Cl)n1CCOC | 3.58 |
| NCCn1cc(C(=O)N2CCNC(=O)C2c2cccc(F)c2)nn1 (stereo not given) | 3.62 |
| Cc1ccc(Oc2ncccc2CNC2Cc3ccccc3C2)cn1 | -2.19 |
| CC(C)CN1CC2(CCN(C(=O)c3cn4cccnc4n3)CC2)CC1=O | -6.84 |
| CCS(=O)(=O)N1CCC2(CCCN(Cc3cc(OC)ccc3F)C2)C1 (stereo not given) | 14.4 |
| CN(C)C(=O)c1cccc(CN2CCN(CC(O)C(C)(C)C)CC2)c1 (stereo not given) | 1.74 |
| Cn1cc(Cl)cc1C(=O)N1CCN(Cc2cccs2)CC1 | -8.1 |
| O=C(Cc1ccc2c(c1)CCO2)N1CCN(c2ccccn2)CC1 | -13.6 |

| Compound | cytotoxicity at 10 µM [%] |
| --- | --- |
| CCc1ccsc1C(=O)N1CCN(CC(C)(C)O)CC1 | -13.1 |
| Cn1ccnc1CN1CCCN(C(=O)COC2CCCCC2)CC1 | -23.9 |
| CC(C)c1nn(C)c(N(C)C)c1CNCC(O)c1cccc(F)c1 (stereo not given) | -1.82 |
| Cc1noc(C2CCN(C(=O)CCc3nccs3)CC2)n1 | -5.43 |
| COc1cc(CNCCc2cnn(C)c2)cc2c1OCCO2 | -4.82 |
| Cc1cnn(CC(C)NCc2csc(-c3ccsc3)n2)c1 (stereo not given) | -6.79 |
| CN1N=C(C(=O)NCc2ccc3c(c2)CCCN3C)CCC1=O | -0.602 |
| O=C(CN(C1=NCCCC1)c1ccccc1)c1ccccc1 | -0.239 |
| CC[C@@H]1N(Cc2cccnc2)CCC[C@]12CCC(=O)N2C | -0.213 |
| CN1CCN(CC2CC2)C(=O)C12CCN(C(=O)CC(F)(F)F)CC2 | 8.75 |
| Cc1ccc(C(=O)N2CCC3(CCN(c4ccsc4)C3=O)C2)cn1 (stereo not given) | -127 |
| O=C(c1ccccn1)N1CCc2ncc(Cn3cccn3)n2CC1 | 5.44 |
| c1cnc(N2CCOC3(CCCN(c4cnccn4)C3)C2)nc1 (stereo not given) | 10.1 |
| Cc1cccc(CN2C(=O)C[C@H]3[C@@H]2CCN3CC2CC2)n1 | 6.59 |
| Cc1ccc(CN2CCC3(CC2)CN(C(=O)c2cnccn2)CCO3)o1 | -4 |
| CO[C@H]1CCN(c2nnc(C)s2)C[C@@H]1Cc1ccccc1 | 11.8 |
| CN1[C@H](CN2CCCC2)C[C@@H]2CN(Cc3ccoc3)CC[C@@H]21 | -160 |
| CN(C)CCOCc1nnc2n1CCN(Cc1ccco1)C2 | 7.55 |
| CC1=N[C@@]2(CC[C@@H]3CN(Cc4ccccc4)C[C@@H]32)C(=O)N1CC1CC1 | -0.302 |
| O=C(NCc1cccnc1)N1CCc2ncnc(C3CC3)c2CC1 | -144 |
| O[C@H]1CCN(CC2CC2)[C@H]1Cc1ccncc1 | 0.165 |
| CN(C)[C@@H]1COC[C@@H]2CN(Cc3ccc4c(c3)OCO4)C[C@@H]21 | 2.02 |
